Assay outcomes deposited in PubChem BioAssay by Broad Institute.
This excerpt belongs to a sample that is enriched for hits.
ERp5 block: inhibitors of ERp5-driven insulin aggregation, primary screen, biochemical, turbidity, absorbance 650 nm, single point | Protein disulfide-isomerase A6 (Homo sapiens), Q15084 | 90 min | inhibition, % at 9.99 µM | 350,000 compounds, 0.05% hits;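 active = mean replicate inhibition above about 25%, with every replicate also reaching it, limit read from the data, passing the limit was not always enough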
Target sequence (Q15084 whole entry, looked up): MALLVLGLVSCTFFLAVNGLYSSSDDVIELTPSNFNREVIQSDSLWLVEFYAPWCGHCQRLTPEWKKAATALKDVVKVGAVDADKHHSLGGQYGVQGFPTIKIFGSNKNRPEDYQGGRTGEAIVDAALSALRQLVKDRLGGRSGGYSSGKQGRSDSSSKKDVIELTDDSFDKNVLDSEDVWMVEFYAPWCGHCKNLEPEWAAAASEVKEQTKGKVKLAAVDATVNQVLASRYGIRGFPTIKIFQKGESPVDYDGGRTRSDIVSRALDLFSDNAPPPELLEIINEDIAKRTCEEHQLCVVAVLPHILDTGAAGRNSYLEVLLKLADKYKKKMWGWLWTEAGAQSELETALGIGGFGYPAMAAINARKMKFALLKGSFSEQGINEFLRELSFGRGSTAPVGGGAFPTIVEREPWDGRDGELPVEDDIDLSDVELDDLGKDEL
ERAP1 inh: human ERAP1 aminopeptidase inhibitors, primary screen, biochemical, single point, plate reader. Endoplasmic reticulum aminopeptidase 1 (Homo sapiens), Q9NZ08. recombinant ERAP1, Leu-AMC fluorescence, 60 min. inhibition, % at 10.7 µM. 340,000 compounds, 0.15% hits. AID 652197, 2013;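 active = mean replicate inhibition of at least 30%, or all replicates individually reaching that 30% level; inactive = mean below 30% and not every replicate reaching it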;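 note: 0% = neutral control wells and 100% = L-leucinethiol positive control wells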
PDI turbidity: inhibitors of human PDI, primary screen, biochemical, turbidity, single point, plate reader. Protein disulfide-isomerase (Homo sapiens), P07237. AID 588391, 2011. 350,000 compounds, 0.052% hits. inhibition, % at 10 µM. PDI insulin aggregation turbidity, A650, 90 min;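 active = mean inhibition across replicates of 30% or more, whatever share of single replicates reach that level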
FGF22 binding: binders of human FGF22 protein, primary screen, FGF22 synaptogenesis inhibitor project, biophysical, thermal shift, single point; Fibroblast growth factor 22 (Homo sapiens), Q9HCT0; recombinant FGF22 thermal shift, SYPRO orange fluorescence; percent of sucrose octasulfate shift, DMSO zero; activity (Tm shift, normalised), % at 9.99 µM; 340,000 compounds, 1.5% hits;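 active = mean Tm shift, scaled 0 neutral to 100 positive control, at about 1.3% or above, every replicate too, limit read from the data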
S100A4 inh HTS: inhibitors of S100A4-myosin IIA peptide binding, primary screen, biochemical, fluorescence polarization, TAMRA-MyoIIA peptide. 360,000 compounds, 0.14% hits. Protein S100-A4 (Homo sapiens), P26447. inhibition, % at 10.7 µM;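 active = mean inhibition of at least 70% across replicates, with every replicate also reaching that level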
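Compound dosing: one dose per compound; test system: human S100A4 monomer with TAMRA-labelled myosin IIA peptide; probe or stimulus: TAMRA-labelled myosin IIA heavy-chain peptide probe, 5 nM; medium: HEPES buffer with Ca2+, pH 7.2; schedule: 5 min incubation before reading; benchmarks: neutral control DMSO, positive control TFP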
Numbers without * were called inactive.

Cc1noc(C)c1NC(=O)Nc1ccc2c(c1)CC(=O)N([C@@H](C)CO)C[C@H](C)[C@H](CN(C)Cc1ccncc1)O2 was read as ERp5 block -5, ERAP1 inh -4, FGF22 binding 0 and S100A4 inh HTS -4.
NC(=O)NC(CC(=O)NCCCc1ccccc1)c1ccccc1Cl (configuration not stated) was read as ERp5 block -2, ERAP1 inh 1, PDI turbidity 15, FGF22 binding 43* and S100A4 inh HTS -4.
`COc1ccc(S(=O)(=O)N2CCC(C(=O)NCCN3CCOCC3)CC2)cc1C` gave ERp5 block -4, ERAP1 inh -1, PDI turbidity -9, FGF22 binding 0 and S100A4 inh HTS 0.
COc1ccc([N+](=O)[O-])cc1NS(=O)(=O)c1cccc(C(=O)NCCCN2CCCC2=O)c1 was read as ERp5 block 1, ERAP1 inh -4, PDI turbidity 11, FGF22 binding 0 and S100A4 inh HTS 0.
Nc1cccc(S(=O)(=O)c2ccc(N)c(N)c2)c1 was read as ERp5 block 6, ERAP1 inh 5, PDI turbidity -2, FGF22 binding 43* and S100A4 inh HTS -3.
CC1=CCC(C(=O)O)(C(=O)N/N=C/c2cccs2)C(c2ccc(Cl)cc2)C1 (configuration not stated) was read as ERp5 block 1, ERAP1 inh 2, PDI turbidity -4, FGF22 binding 0 and S100A4 inh HTS 2.
For COCCNc1nc(Cl)c(C#N)s1 the results were ERp5 block 4, ERAP1 inh -2, PDI turbidity -1, FGF22 binding 0 and S100A4 inh HTS 1.
Screening C=CCc1cccc(CNc2c(C)n(C)n(-c3ccccc3)c2=O)c1O returned PDI turbidity 14.
For FCCCOc1ccc(-c2ccnc3ncnn23)cc1 the results were ERp5 block 2, ERAP1 inh 2, PDI turbidity 3, FGF22 binding 0 and S100A4 inh HTS -2.
Screening C/C=C/c1ccc([C@H]2[C@@H](CO)N(C(C)=O)C23CN(C(=O)c2ccncc2)C3)cc1 returned ERp5 block -2, ERAP1 inh -1, FGF22 binding 0 and S100A4 inh HTS -8.
COc1ccc(NC(=O)C(CC(=O)O)Cc2ccc(C)cc2)cc1 (configuration not stated) was read as ERp5 block -2, ERAP1 inh 4, PDI turbidity 3, FGF22 binding 43* and S100A4 inh HTS -1.
`COC(=O)C1C(c2ccc(N(C)C)cc2)C(C(=O)OC)S(=O)(=O)CS1(=O)=O` (configuration not stated) gave ERp5 block 2, ERAP1 inh -5, PDI turbidity -7, FGF22 binding 43* and S100A4 inh HTS 4.
`C[C@@H]1CN([C@@H](C)CO)S(=O)(=O)c2ccc(C#Cc3cccnc3)cc2O[C@H]1CN(C)C(=O)CN(C)C` gave ERp5 block 54*, ERAP1 inh 1, FGF22 binding 0 and S100A4 inh HTS -5.
COc1cc2nc(Nc3ccc(C)c(Cl)c3)nc(N)c2cc1OC was read as ERp5 block -3, ERAP1 inh 8, PDI turbidity -13, FGF22 binding 0 and S100A4 inh HTS 6.
NS(=O)(=O)c1ccc(N2C(=O)C3CC=CCC3C2=O)cc1 (configuration not stated) was read as ERp5 block 2, ERAP1 inh -1, PDI turbidity 11, FGF22 binding 44* and S100A4 inh HTS -3.
Screening COc1ccc(CN2CCNC(=O)C2CC(=O)N(C)Cc2cc(C)no2)cc1OC (configuration not stated) returned ERp5 block 5, ERAP1 inh 1, PDI turbidity -1, FGF22 binding 0 and S100A4 inh HTS -2.
For COc1ccc(N=N/C(=C\O)C(=O)c2ccco2)cc1 the results were ERp5 block -1, ERAP1 inh 4, PDI turbidity -3, FGF22 binding 43* and S100A4 inh HTS 2.
